The list is not random: actives were taken first. Their share in the collection is about 3.5%.
DENV2 CPE rescue = protects cells from dengue virus 2 cytopathic effect; CPE inhibition, % at 9.99 µM; DENV2-infected cells, cytopathic effect rescue, plate reader; hit rate 1.7% among 350,000; in the data active = CPE inhibition above about 20%, passing the limit was not always enough; tested in BHK-21 cells;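 also: 0% = median of neutral control wells and 100% = median of positive control wells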
PglD inh = inhibitors of Campylobacter jejuni PglD acetyltransferase; purified PglD enzyme, DTNB colorimetric CoA detection; inhibition, % at 12.5 µM; hit rate 0.098% among 360,000; AID 602405; in the data active = inhibition above about 16%, passing the limit was not always enough
PGC1a acetyl inh = lowers PGC1a acetylation signal in U2OS cells; AlphaScreen anti-acetyl-lysine; with virally co-expressed GCN5 acetyltransferase; inhibition, % at 15.6 µM; hit rate 0.17% among 350,000;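 active = every replicate shows inhibition of at least 40%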;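 also: 0% = neutral control wells and 100% = positive control wells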
Ecoli rRNA inh = inhibitors of bacterial rRNA selective over humanized ribosomes | E. coli WT GFP vs humanized-ribosome RFP mutants, fluorescence, 24 h; active compounds read low; DMSO median 0, no signal -100 | GFP signal change (wild-type ribosome), % (concentration not given with the values) | hit rate 1.6% among 350,000 | AID 720706;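 active = significant combined selectivity score with lowered wild-type GFP, culture density cut under 30%, mutant RFP and density less affected; inactive = any of these conditions unmet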
HIV Env fusion = HIV envelope-mediated fusion inhibition. inhibition, % at 12.3 µM. hit rate 1.1% among 360,000. HeLa-JRFL Env/CEM21 cell fusion, luciferase;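 active = mean replicate inhibition score of at least 50 and every replicate individually at or above 50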;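 also: 0% = plate neutral controls and 100% = maraviroc near 300 nM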
FN deposition inh = fibronectin deposition inhibition; AH1F fibroblasts, Alexa488-fibronectin deposition fluorescence, overnight; inhibition, % at 12.6 µM; hit rate 0.086% among 350,000;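 active = mean inhibition across replicates of 30% or more, regardless of how many single replicates reach that level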;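 also: positive control wells lacked labelled fibronectin entirely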
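Assay system: AH1F fibroblasts assembling fluorescent fibronectin matrix; Amount: 10000 AH1F cells per well; Buffer or medium: DMEM, 2% serum; Probe or stimulus: Alexa488-fibronectin, 24 nM final in well; Doses: single compound dose, delivered by pin transfer; Incubation: 1 h adhesion, overnight exposure; Measured by: fluorescence 485/525 nm; Read-out: fibronectin deposition inhibition.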
* marks the source's active call; other numbers are inactive results; ? = inconclusive; . = no result shown; [ ] = dose if it differs, or a comment.

SMILES	DENV2 CPE rescue	PglD inh	PGC1a acetyl inh	Ecoli rRNA inh	HIV Env fusion	FN deposition inh
Cc1ccc(-n2c(=O)c3c4c(sc3n3c(=S)[nH]nc23)CCC4)cc1	-3.9	-2.5	-25.0	.	27.1	7.9
CCC(=O)N(C)C[C@@H]1Oc2ncc(C#CCC(C)C)cc2C(=O)N([C@H](C)CO)C[C@H]1C	1.7	1.0	-3.2	3.3	3.7[16.7 µM]	-2.1
NC(Cc1ccc(F)cc1)c1csc(Nc2ccc(C(F)(F)F)cn2)n1 (stereo not drawn)	-1.3	-1.2	0.2	-53.8	71.0*	-6.4
C=CCOc1c(Br)cc(CNc2ccc(NC(=O)C(C)C)c(OC)c2)cc1OC	.	1.9	4.3	.	89.7*	-3.9
C[C@@H]1CN([C@@H](C)CO)C(=O)c2cccc(NC(=O)Nc3ccccc3)c2O[C@@H]1CN(C)S(=O)(=O)c1ccc(Cl)cc1	8.8	-2.9	-15.5	-24.8*	.	.
CC=Cc1ccc2n(c1=O)C[C@@H]1[C@@H](CO)[C@H](C(=O)NCc3ccccc3F)N(CCC)[C@H]21 (mixture of isomers)	-5.5	-3.2	.	-4.9	.	.
COc1cc(-c2cnc3c(NC=O)cc(-c4ccc(C)cc4)cn23)cc(OC)c1OC	94.6*	12.2	-89.1	10.5	-150.9	-46.3
CCCCCc1ccc(-c2ccc(OC)cc2)nc1	-2.4	-1.7	.	-24.5*	-50.9	-12.2
CCC(=O)Nc1ccc2c(c1)C(=O)N(C)C[C@H](OC)[C@H](C)CN(Cc1cccnc1)[C@@H](C)CO2	2.1	5.1	3.0	2.0	.	-4.4
COc1ccc(NC(=O)c2cc3n(n2)C(C(F)(F)F)CC(c2ccc4c(c2)OCO4)N3)cc1OC (stereo not drawn)	.	-2.0	-9.3	.	.	.
O=C(C[C@H]1CC[C@H]2[C@@H](COC[C@@H](O)CN2Cc2ccc3c(c2)OCO3)O1)N1CCOCC1	1.9	-4.4	-1.3	-0.9	.	-11.8
CCC(=O)Nc1ccc2c(c1)OC[C@@H](C)N(C(=O)NC(C)C)C[C@@H](C)[C@@H](OC)CN(C)C2=O	-5.8	1.2	-9.0	0.5	-9.9[16.7 µM]	0.9
C[C@@H]1CN([C@H](C)CO)C(=O)c2cc(C#CC3CCCCC3)cnc2O[C@H]1CN(C)S(=O)(=O)c1ccc(F)cc1	?	-0.5	8.3	-0.9	9.9[16.7 µM]	-8.8
O=C1c2cccc3cccc(c23)C(=O)N1c1ccccc1Cl	9.1	-3.1	.	-31.6*	28.9	5.3
Cc1ccc(CN(CC(=O)N/N=C/c2ccccc2[N+](=O)[O-])S(=O)(=O)c2ccc(C)cc2)cc1	.	-2.9	-1.4	.	.	.
CCC(=O)NC[C@H]1[C@@H](c2ccc(C3=CCCC3)cc2)[C@@H](CO)N1C(=O)CC	31.3*	.	.	-0.4	.	6.7
COC(=O)C1=C(C)N(Cc2ccc(Cl)cc2)C(=S)NC1c1ccc(OC)cc1 (stereo not drawn)	1.4	.	.	3.7	84.1*	-2.6
OC[C@@H]1[C@@H](c2ccc(-c3ccccc3F)cc2)[C@H]2CN(Cc3cncnc3)CCCCN12	68.3*	1.6	5.8	3.3	.	.
COC(=O)C[C@H]1C[C@H]2c3cc(NC(=O)Nc4ccccc4)ccc3O[C@H]2[C@@H](CO)O1	1.0	1.2	6.7	5.1	-1.3[16.7 µM]	.
Cn1cc(CN2CCCC(CNC(=O)c3ccc4c(c3)OCO4)C2)c2ccccc21 (stereo not drawn)	.	1.0	10.1	11.2	55.8*	3.1
COc1ccc(NC(=O)c2ccc3c(c2)C(=O)N(Cc2cccnc2)C3=O)cc1	.	0.9	.	17.9	.	.
C[C@H](CO)N1C[C@H](C)[C@@H](CN(C)C(=O)C2CCCCC2)OCCCC[C@H](C)Oc2ccc(NS(=O)(=O)c3ccc(F)cc3)cc2C1=O	-8.5	-0.5	4.2	-2.4	-138.8[16.7 µM]	-12.7
O=C(c1cccc(F)c1)N1C[C@@H]2[C@H](c3ccccc31)[C@@H](CO)N2C(=O)C1CCOCC1	-5.3	-2.1	-7.2	-1.5	.	.
CO[C@H]1CN(C)C(=O)c2cc(NC(=O)C3CCOCC3)ccc2OC[C@@H](C)N(Cc2nccs2)C[C@@H]1C	-6.9	3.3	1.9	0.3	.	0.9
O=C(C[C@H]1C[C@H]2c3cc(NC(=O)Cc4ccncc4)ccc3O[C@H]2[C@@H](CO)O1)NCc1ccccn1	-3.3	2.4	3.4	1.0	-5.3[16.7 µM]	.
SMILES	DENV2 CPE rescue	PglD inh	PGC1a acetyl inh	Ecoli rRNA inh	HIV Env fusion	FN deposition inh
COC(=O)C[C@@H]1CC[C@@H]2[C@@H](COc3ccc(NC(=O)Nc4cccc(C)c4)cc3C(=O)N2C)O1	4.2	-0.2	-1.2	-5.4	26.1[16.7 µM]	-8.1
C[C@@H]1CN([C@@H](C)CO)C(=O)c2cc(C#CCN(C)C)cnc2O[C@@H]1CN(C)S(C)(=O)=O	9.0	-4.1	1.5	16.0	-12.0[16.7 µM]	-1.9
Cc1cccc(S(=O)(=O)N2C[C@H]3[C@@H](c4ccccc42)[C@@H](CO)N3C(=O)CC2CC2)c1	-17.1	1.0	-17.6	-6.1	.	.
Cc1cccc(N2CCN(C(C(=O)NCc3ccccc3)c3ccc(F)cc3)CC2)c1C (stereo not drawn)	59.5*	.	.	4.7	-3.9	7.9
Cc1ccc(NC(=O)CN(C)CC(=O)Nc2ccc(N3CCOCC3)cc2)cc1F	.	.	.	-21.4*	-5.5	.
C[C@H](CO)N1C[C@H](C)[C@@H](CN(C)C(=O)C2CCCCC2)Oc2cc(C#CC(C)(C)O)ccc2S1(=O)=O	-5.1	5.0	-3.2	0.4	1.1[16.7 µM]	.
COCCNC(=O)/C(C#N)=C/c1cccc(/C=C(\C#N)C(=O)NCCOC)c1	11.1	.	.	-12.8	.	5.0
O=S(=O)(Nc1cccc(Br)c1)c1cccc2nsnc12	-2.3	2.5	.	-33.5*	-6.8	-2.9
CCSC(=S)c1c(C)[nH]n(-c2ccccc2)c1=O	-2.1	-7.6	13.8	-43.2*	4.1	3.8
O=C(O)C[C@@H]1C=C[C@H](NC(=O)Nc2ccccc2)[C@H](CO)O1	-7.1	1.0	3.6	-0.8	57.8*[16.7 µM]	19.9
CCOC(=O)C1CCCCN1C(=O)CCc1c(C)nc2cc(-c3ccccc3)nn2c1C (stereo not drawn)	-8.3	-2.6	-19.4	5.1	60.7*	1.0
CCC(=O)N1[C@@H]2c3cccc(=O)n3C[C@@H]2[C@@H](CO)[C@@H]1C(=O)N[C@H](C)c1ccccc1	-4.9	.	-3.5	5.1	.	.
